Values after ≈ are worked out from the molar mass of the structure shown. Read-outs that look alike come from different tables or passages of the source. Marks after values point to notes of the source that are not given here.
Columns and labels:
[1] = Thermogravimetric analysis; assay type: physicochemical; details: TGA onset, nitrogen atmosphere, 10 °C.min^-1
[2] = DPPH radical scavenging assay; details: for DPPH scavenging IC50: tested up to 1 mg.mL^-1, IC50 impossible to determine; for DPPH radical scavenging (antioxidant) activity, in words: 30, 90 and 120 minutes of exposure to DPPH
Method in brief: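 DPPH (250 µL of 0.91 mmol/L in methanol) was combined with 20–80 µL of a test compound stock and made up to 4 mL with methanol. Samples stood in the dark at room temperature for 30, 90 and 120 min before absorbance was read at 517 nm. Controls were DPPH without compound and ascorbic acid as positive control. Activity = (A0−A1)/A0×100, and IC50 came from scavenging-versus-concentration fits, in triplicate.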

[3] = Water solubility from saturated aqueous solution, UV quantification; assay type: physicochemical; details: 25 °C, pure water; for solubility at 72 h: water, thermodynamic from solid
[4] = test system: Raw 264.7 cells; assay: Cytotoxicity, resazurin metabolic conversion, Raw 264.7; assay type: cell-based, mouse; details: for EC50: read-out: EC50, 50% decrease in cell viability
Method in brief: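 Mouse Raw 264.7 macrophages were kept in IMDM with 10% non-inactivated FBS and penicillin/streptomycin at 37 °C, 5% CO2. After 24 h attachment, cells received test compound at 1–5000 µM in full medium for 24 h. Resazurin (10% v/v) was added for the last 1 h, and resorufin absorbance was read at 570/600 nm relative to untreated cells. EC50 was fitted by non-linear least squares to a logistic model, from three independent experiments in triplicate.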

[5] = test system: HaCaT cells; assay: Cytotoxicity, resazurin metabolic conversion, HaCaT; assay type: cell-based, human
Method in brief: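 HaCaT keratinocytes were grown in high-glucose DMEM with 4 mM glutamine, 10% heat-inactivated FBS and penicillin/streptomycin at 37 °C under 5% CO2. After 24 h attachment in 96-well plates, cells were exposed for 24 h to test compound (1–5000 µM) in full medium. Resazurin (10% v/v) was present for the final 2 h. Absorbance was read at 570/600 nm and normalised to untreated cells. EC50 came from a logistic least-squares fit of three independent experiments run in triplicate.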

[6] = test system: Vibrio fischeri; assay: Standard Microtox liquid-phase assay; assay type: cell-based, Vibrio fischeri (strain NRRL B-11177); details: for Ecotoxicity rank among the cholinium-based salts: EC50 in mmol.L^-1, Figure 2; for EC50, luminescence inhibition: 30 min of exposure, 15 °C, Passino's classification
Method in brief: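 Vibrio fischeri NRRL B-11177 was tested by the standard 81.9% liquid-phase protocol at 15 °C. Aqueous dilutions (0–81.9 wt% of stock) were used, with stock concentration corrected for water content by Karl Fischer titration. Luminescence was read after 5, 15 and 30 min and compared with a blank. EC50 and 95% confidence intervals were fitted to a logistic equation by non-linear least squares.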

[7] = cited from earlier work
[8] = test system: Raw 264.7 macrophages stimulated with LPS; assay: Inhibition of LPS-induced NO production in macrophages; assay type: cell-based, mouse; details: 100 μM and 50 μM, pre-treated 1 hour, LPS 1 μg.mL^-1
[9] = 25 °C; ref Queimada et al. 39; cited from earlier work
[10] = Raw 264.7, 24 hours of exposure
[11] = read-out: EC50, 50% decrease in cell viability, 24 hours of exposure
[12] = Homo sapiens, 24 h, read-out: EC50, 50% decrease in cell viability

## O=C(O)c1ccccc1O [salicylic acid, reference compound]
[1]
  Temperature of decomposition (Td): 183.9 ºC
[2]
  DPPH scavenging IC50: > 1000 µg/mL

## COc1cc(C(=O)[O-])cc(OC)c1O.C[N+](C)(C)CCO [[Chol][Syr], (2-hydroxyethyl) trimethylammonium 4-hydroxy-3,5-dimethoxybenzoate]
[1]
  Temperature of decomposition (Td): 178.9 ºC
[3]
  Water solubility ± std: 2793.71 ± 17.98 mM

## O=C(O)/C=C/c1ccc(O)c(O)c1 [[Chol][Caf], (2-hydroxyethyl) trimethylammonium (E)-3-(3,4-dihydroxyphenyl)acrylate]
[4]; [10]
  EC50: 2.34 mM
[5]; [11]
  EC50: 1.79 mM

## O=C(O)c1cc(O)c(O)c(O)c1 [[Chol][Gal], (2-hydroxyethyl) trimethylammonium 3,4,5-trihydroxybenzoate]
[4]; [10]
  EC50: 0.836 mM
[5]; [11]
  EC50: 0.303 mM

## C[N+](C)(C)CCO.O=C([O-])c1ccccc1O [[Chol][Sal], (2-hydroxyethyl) trimethylammonium 2-hydroxybenzoate, reference compound]
[1]
  Temperature of decomposition (Td): 226.0 ºC
[3]
  Water solubility ± std: Completely miscible
[2]
  DPPH scavenging IC50: > 1000 µg/mL
[6]
  Ecotoxicity rank among the cholinium-based salts: most toxic

## COc1cc(C(=O)O)ccc1O [vanillic acid, reference compound]
[1]
  Temperature of decomposition (Td): 233.7 ºC

## C[N+](C)(C)CCO.[Cl-] [cholinium chloride, Cholinium chloride]
[7]
  Decomposition temperature: circa 305 ºC

## O=C(O)c1cc(O)c(O)c(O)c1 [gallic acid, 3,4,5-trihydroxybenzoic acid, reference compound]
[1]
  Temperature of decomposition (Td): 262.5 ºC
[3]
  solubility at 72 h: 71.3 ± 2.7 mM (≈ 12100 µg/mL)
[4]; Mus musculus, RAW264.7, 24 h
  EC50: 0.591 mM
[5]; [12]
  EC50: 0.267 mM
[8]
  Effect on LPS-induced NO production: neither [Chol][Gal] nor gallic acid decrease the LPS-induced NO production

## C[N+](C)(C)CCO.O=C([O-])c1cc(O)c(O)c(O)c1 [[Chol][Gal], (2-hydroxyethyl) trimethylammonium 3,4,5-trihydroxybenzoate]
[1]
  Temperature of decomposition (Td): 185.3 ºC
[3]
  Water solubility ± std: 2402.27 ± 6.09 mM
[6]
  EC50, luminescence inhibition: > 1000 µg/mL
  Ecotoxicity rank among the cholinium-based salts: less toxic
[8]
  Effect on LPS-induced NO production: neither [Chol][Gal] nor gallic acid decrease the LPS-induced NO production

## O=c1oc2c(O)c(O)cc3c(=O)oc4c(O)c(O)cc1c4c23 [ellagic acid, reference compound]
[1]
  Temperature of decomposition (Td): 472.6 ºC
[9]
  Water solubility ± std: 1.26E-02 ± 3.31E-04 ^b mmol.L^-1

## COc1cc(C(=O)[O-])ccc1O.C[N+](C)(C)CCO [[Chol][Van], (2-hydroxyethyl) trimethylammonium 4-hydroxy-3-methoxybenzoate]
[1]
  Temperature of decomposition (Td): 186.8 ºC
[2]
  DPPH radical scavenging (antioxidant) activity, in words: significantly higher DPPH radical scavenging activity than vanillic acid
[6]
  EC50, luminescence inhibition: > 1000 µg/mL

## C[N+](C)(C)CCO.C[N+](C)(C)CCO.O=c1oc2c(O)c([O-])cc3c(=O)oc4c(O)c([O-])cc1c4c23 [[Chol]2[Ell], di((2-hydroxyethyl)trimethylammonium) 3,8-dihydroxy-5,10-dioxo-5,10-dihydrochromeno[5,4,3-cde]chromene-2,7-bis(olate)]
[1]
  Temperature of decomposition (Td): 265 ºC
[1]; listed as [Chol]2 [Ell]
  Temperature of decomposition (Td): 265.0 ºC
[3]
  Water solubility ± std: 622.97 ± 36.98 mM
[2]
  DPPH radical scavenging (antioxidant) activity, in words: highest antioxidant activity
[4]; 125 µM, Raw 264.7
  Cell viability at maximum concentration achieved: not observed a decrease in the cell viability
[5]; 125 µM
  Cell viability at maximum concentration achieved: not observed a decrease in the cell viability
[8]
  Effect on LPS-induced NO production: significantly inhibit the LPS-induced NO increase

## C[N+](C)(C)CCO.O=C([O-])/C=C/c1ccc(O)c(O)c1 [[Chol][Caf], (2-hydroxyethyl) trimethylammonium (E)-3-(3,4-dihydroxyphenyl)acrylate]
[8]
  Effect on LPS-induced NO production: significantly inhibit the LPS-induced NO increase

## O=C(O)/C=C/c1ccc(O)c(O)c1 [caffeic acid, reference compound]
[3]
  solubility at 72 h: 3.84 ± 0.04 mM (≈ 692 µg/mL)
[4]; Mus musculus, RAW264.7, 24 h
  EC50: 2 mM
[5]; [12]
  EC50: 1.8 mM
